Test results as given in ChEMBL document CHEMBL1140859, “Design and synthesis of some thiazolyl and thiadiazolyl derivatives of antipyrine as potential non-acidic anti-inflammatory, analgesic and antimicrobial agents” (Bioorg Med Chem, 2009).
In brackets after ≈: the same amount, converted by molar mass.

Experiments:
Rattus norvegicus [1] = assay: Analgesic activity in Albino rat assessed as tail withdrawal response at 10 mg/kg, po after 2 hrs; format: functional
How it was run: (§1)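 Male albino rats, 120–150 g, groups of five plus untreated control; test compounds 20 mg/kg po, diclofenac Na 10 mg/kg po. Tail immersed in 55 °C water; withdrawal reaction time read 1, 2 and 3 h after dosing; percentage increase in reaction time over basal computed; mean ± SE of five animals.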

Rattus norvegicus [2] = assay: Antiinflammatory activity against formalin-induced paw edema in anaesthetized Albino rat acute inflammatory model at 10 mg/kg, po dosed 1 hr before formalin challenge assessed after 3 hrs; format: functional
How it was run: (§2)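 Rats in groups of five plus control; test compounds 20 mg/kg po, diclofenac Na 10 mg/kg po, given 1 h before 0.1 mL 2% formalin injected subplantar into left hind paw under light ether anaesthesia. Paw volume by water plethysmometer at 0 and 1, 2, 3, 4 h after formalin; % anti-inflammatory activity versus control; mean ± SE, N = 5.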

Rattus norvegicus [3] = assay: Antiinflammatory activity against formalin-induced paw edema in anaesthetized Albino rat acute inflammatory model at 10 mg/kg, po dosed 1 hr before formalin challenge assessed after 1 hr; format: functional; how it was run: as §2
Rattus norvegicus [4] = assay: Antiinflammatory activity against formalin-induced paw edema in anaesthetized Albino rat acute inflammatory model at 10 mg/kg, po dosed 1 hr before formalin challenge assessed after 4 hrs; format: functional; how it was run: as §2
Rattus norvegicus [5] = assay: Antiinflammatory activity against turpentine oil-induced granuloma pouch in anaesthetized Albino rat sub-acute inflammatory model at 10 mg/kg, po 1 hr before turpentine oil challenge for 7 days assessed after 8 days; format: functional
How it was run: (§3)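 Dorsal subcutaneous pouch made in ether-anaesthetised rats with 2 mL air, then 0.5 mL turpentine oil. Test compounds 20 mg/kg po, diclofenac Na 10 mg/kg po, started 1 h before turpentine and continued 7 days. Exudate aspirated on day 8 under anaesthesia; volume measured; % inhibition = (Vcontrol − Vtreated)/Vcontrol × 100; N = 5.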

Rattus norvegicus [6] = assay: Analgesic activity in Albino rat assessed as tail withdrawal response at 10 mg/kg, po after 1 hr; format: functional; how it was run: as §1
Rattus norvegicus [7] = assay: Antiinflammatory activity against formalin-induced paw edema in anaesthetized Albino rat sub-acute inflammatory model at 10 mg/kg, po measured on day 1; format: functional
How it was run: (§4)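 Sub-acute paw edema: test compounds 20 mg/kg po daily for 7 days, diclofenac Na 10 mg/kg po; 0.1 mL 2% formalin injected subplantar into left hind paw under light ether anaesthesia on days 1 and 3, 1 h after dosing. Paw volume measured on day 1 and day 8; % anti-inflammatory activity; N = 5 rats.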

Rattus norvegicus [8] = assay: Antiinflammatory activity against formalin-induced paw edema in anaesthetized Albino rat sub-acute inflammatory model at 10 mg/kg, po for 7 days measured on day 8; format: functional; how it was run: as §4
Rattus norvegicus [9] = assay: Analgesic activity in Albino rat assessed as tail withdrawal response at 10 mg/kg, po after 3 hrs; format: functional; how it was run: as §1
Rattus norvegicus [10] = assay: Toxicity in Albino rat assessed as induction of gastric ulceration at 300 mg/kg, po twice a day after 2 hrs; format: organism-based, Stomach; set-up: dose 300 mg/kg, route oral; conditions: in vivo
How it was run: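 Male albino rats (180–200 g), five per group, fasted 12 h with water ad libitum. Oral dosing at 300 mg/kg; the results text gives two doses at a 2 h interval, while the methods give two equal doses at 0 and 12 h over three days. Controls received 1% gum acacia orally. Rats were killed with ether 6 h after the last dose, and stomachs were inspected grossly for ulceration and hyperemia.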

Rattus norvegicus [11] = assay: Antiinflammatory activity against formalin-induced paw edema in anaesthetized Albino rat acute inflammatory model at 10 mg/kg, po dosed 1 hr before formalin challenge assessed after 2 hrs; format: functional; how it was run: as §2
Klebsiella pneumoniae = assay: Antimicrobial activity against Klebsiella pneumoniae clinical isolate after 24 hrs by twofold serial dilution method; format: functional
How it was run: (§5)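 Broth microdilution in Müller–Hinton broth on compounds with agar-diffusion inhibition zones ≥14 mm (disks with 1 mg/mL in DMSO, 37 °C, 24 h, triplicate).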

Rattus norvegicus [12] = assay: Analgesic activity in Albino rat assessed as tail withdrawal response at 20 mg/kg, po after 3 hrs; format: functional; how it was run: as §1
Escherichia coli = assay: Antimicrobial activity against Escherichia coli ATCC 25922 after 24 hrs by twofold serial dilution method; format: functional; conditions: ATCC 25922, 24 h; how it was run: as §5
Rattus norvegicus [13] = assay: Antiinflammatory activity against formalin-induced paw edema in anaesthetized Albino rat acute inflammatory model at 20 mg/kg, po dosed 1 hr before formalin challenge assessed after 3 hrs; format: functional; how it was run: as §2
[14] = Acute toxicity in Albino rat after 24 hrs; format: organism-based; conditions: in vivo, read-out: ALD50
How it was run: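 Male rats, 180–200 g, groups of five, fasted 24 h before dosing; compounds given orally in graded doses of 0.1–3.0 g/kg; mortality recorded at each dose level after 24 h to estimate approximate acute lethal dose (ALD50).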

Rattus norvegicus [15] = assay: Antiinflammatory activity against formalin-induced paw edema in anaesthetized Albino rat acute inflammatory model at 20 mg/kg, po dosed 1 hr before formalin challenge assessed after 4 hrs; format: functional; how it was run: as §2
Rattus norvegicus [16] = assay: Antiinflammatory activity against turpentine oil-induced granuloma pouch in anaesthetized Albino rat sub-acute inflammatory model at 20 mg/kg, po 1 hr before turpentine oil challenge for 7 days assessed after 8 days; format: functional; how it was run: as §3
Bacillus subtilis = assay: Antimicrobial activity against Bacillus subtilis NRRL B-14819 after 24 hrs by twofold serial dilution method; format: functional; how it was run: as §5
Staphylococcus aureus = assay: Antimicrobial activity against Staphylococcus aureus ATCC 6538 after 24 hrs by twofold serial dilution method; format: functional; conditions: ATCC 6538, 24 h; how it was run: as §5
Rattus norvegicus [17] = assay: Antiinflammatory activity against formalin-induced paw edema in anaesthetized Albino rat acute inflammatory model at 20 mg/kg, po dosed 1 hr before formalin challenge assessed after 2 hrs; format: functional; how it was run: as §2
Pseudomonas aeruginosa = assay: Antimicrobial activity against Pseudomonas aeruginosa ATCC 27853 after 24 hrs by twofold serial dilution method; format: functional; conditions: ATCC 27853, 24 h; how it was run: as §5
Rattus norvegicus [18] = assay: Analgesic activity in Albino rat assessed as tail withdrawal response at 20 mg/kg, po after 1 hr; format: functional; how it was run: as §1
Rattus norvegicus [19] = assay: Analgesic activity in Albino rat assessed as tail withdrawal response at 20 mg/kg, po after 2 hrs; format: functional; how it was run: as §1
Rattus norvegicus [20] = assay: Antiinflammatory activity against formalin-induced paw edema in anaesthetized Albino rat acute inflammatory model at 20 mg/kg, po dosed 1 hr before formalin challenge assessed after 1 hr; format: functional; how it was run: as §2
Rattus norvegicus [21] = assay: Antiinflammatory activity against formalin-induced paw edema in anaesthetized Albino rat sub-acute inflammatory model at 20 mg/kg, po measured on day 1; format: functional; how it was run: as §4
Micrococcus luteus = assay: Antimicrobial activity against Micrococcus luteus ATCC 21881 after 24 hrs by twofold serial dilution method; format: functional; conditions: ATCC 21881, 24 h; how it was run: as §5
Rattus norvegicus [22] = assay: Antiinflammatory activity against formalin-induced paw edema in anaesthetized Albino rat sub-acute inflammatory model at 20 mg/kg, po for 7 days measured on day 8; format: functional; how it was run: as §4

O=C([O-])Cc1ccccc1Nc1c(Cl)cccc1Cl.[Na+] [DICLOFENAC SODIUM]
Activity (Rattus norvegicus [1]): 55% | Activity (Rattus norvegicus [2]): 44% | Activity (Rattus norvegicus [3]): 17% | Activity (Rattus norvegicus [4]): 45% | Activity (Rattus norvegicus [5]): 73% | Activity (Rattus norvegicus [6]): 26% | Activity (Rattus norvegicus [7]): 40% | Activity (Rattus norvegicus [8]): 46% | Activity (Rattus norvegicus [9]): 79% | Activity (Rattus norvegicus [10]): Toxic | Activity (Rattus norvegicus [11]): 40%

CCOC(=O)/C(C#N)=C1/SC(C(=O)Nc2c(C)n(C)n(-c3ccccc3)c2=O)=C(N)N1c1ccccc1
MIC (Klebsiella pneumoniae): 50 µg/mL (≈ 96.8 µM) | Activity (Rattus norvegicus [12]): 67% | MIC (Escherichia coli): 50 µg/mL (≈ 96.8 µM) | Activity (Rattus norvegicus [13]): 38% | LD50 at 24 h [14]: > 3000 mg/kg | Activity (Rattus norvegicus [15]): 29% | Activity (Rattus norvegicus [16]): 53% | MIC (Bacillus subtilis): 12.5 µg/mL (≈ 24.2 µM) | MIC (Staphylococcus aureus): 12.5 µg/mL (≈ 24.2 µM) | Activity (Rattus norvegicus [17]): 26% | MIC (Pseudomonas aeruginosa): 50 µg/mL (≈ 96.8 µM) | Activity (Rattus norvegicus [18]): 32% | Activity (Rattus norvegicus [19]): 50% | Activity (Rattus norvegicus [20]): 30% | Activity (Rattus norvegicus [21]): 29% | MIC (Micrococcus luteus): 25 µg/mL (≈ 48.4 µM) | Activity (Rattus norvegicus [22]): 31% | Activity (Rattus norvegicus [10]): Non-toxic
